# Assay results collected from several papers.
# Lines come from different studies, so protocols differ.
# PRKCB: Protein kinase C beta type (PRKCB, Homo sapiens, UniProt P05771)
# KMT5A: N-lysine methyltransferase KMT5A (KMT5A, Homo sapiens, UniProt Q9NQR1)
# HTR3A: 5-hydroxytryptamine receptor 3A (HTR3A, Homo sapiens, UniProt P46098)
SMILES,target,read-out,action,method,cells,tested at,inhibition [%]
CN(C)C1CCN(CC#Cc2nn(C3CCCC3)c3nc(NCc4ccccc4)ncc23)C1 (centres unmarked),"cAMP-dependent protein kinase catalytic subunit alpha (PRKACA, Homo sapiens, UniProt P17612)",enzyme activity,inhibitor,FRET,,10 µM,12
COc1cc(NC(C)=O)c(Cl)cc1C(=O)Nc1nccs1,"Androgen receptor (AR, Homo sapiens, UniProt P10275)",cell-free assay,,,,10 µM,-19.5
COc1cc2ncnc(Nc3ccc(Oc4ccccc4)cc3C)c2cc1OC,PRKCB,enzyme activity,inhibitor,,,1 µM,7
O=C(O[C@@H]1Cc2c(O)cc(O)cc2O[C@@H]1c1cc(O)c(O)c(O)c1-c1c([C@H]2Oc3cc(O)cc(O)c3C[C@H]2O)cc(O)c(O)c1O)c1cc(O)c(O)c(O)c1,KMT5A,cell-free assay,,,,10 µM,17
CSc1nc(C)c(-c2ccnc(Nc3ccc(N4CCOCC4)cc3)c2)[nH]1,PRKCB,enzyme activity,inhibitor,,,10 µM,1.3
CCN(CC)CCNC(=O)c1c(C)[nH]c(/C=C2\C(=O)Nc3ccc(F)cc32)c1C,"cAMP-dependent protein kinase catalytic subunit alpha (PRKACA, Bos taurus, UniProt P00517)",enzyme activity,inhibitor,,,10 µM,1
O=C(O)c1ncccc1O,"Neutrophil collagenase (MMP8, Homo sapiens, UniProt P22894)",enzyme activity,inhibitor,fluorescence,,1 mM,~50
O=C1c2c(O)cccc2Cc2cccc(O)c21,KMT5A,cell-free assay,,,,10 µM,19
Cc1ccc(Nc2nccc(N(C)c3ccc4c(C)n(C)nc4c3)n2)cc1S(N)(=O)=O,"cAMP-dependent protein kinase catalytic subunit alpha (PRKACA, Bos taurus, UniProt P00517)",enzyme activity,inhibitor,,,0.3 µM,-7
COc1cc(-c2cc(-c3ccc(N4CCNCC4)cc3)cnc2N)cc(OC)c1OC,"Tyrosine-protein kinase ABL1 (ABL1, Homo sapiens, UniProt P00519, E255K)",enzyme activity,inhibitor,,,0.1 µM,74
O=C1C=C2CC3(O)COc4c(ccc(O)c4O)C3=C2C=C1O (centres unmarked),KMT5A,cell-free assay,,,,10 µM,8
CCCS(=O)(=O)Nc1ccc(F)c(C(=O)c2c[nH]c3ncc(-c4ccc(Cl)cc4)cc23)c1F,PRKCB,enzyme activity,inhibitor,,,1 µM,< 20
CCCCC(CC)CNC(=N)NC(=N)NCCCCCCNC(=N)NC(=N)NCC(CC)CCCC (centres unmarked),KMT5A,cell-free assay,,,,10 µM,34
O=C(c1ccc(F)cc1)N(Cc1ccccc1)C1CCCCC1,HTR3A,ligand displacement,,,,10 µM,-1
CCN(c1cc(C#CCN2CCOCC2)cc(C(=O)NCc2c(C)cc(C)[nH]c2=O)c1C)[C@H]1CC[C@H](N(C)CCOC)CC1,"Protein arginine N-methyltransferase 6 (PRMT6, Homo sapiens, UniProt Q96LA8)",enzyme activity,inhibitor,,,1 µM,6
O=C(O)c1cc(O)c2c(c1)[C@H]([C@H]1c3cc(C(=O)O)cc(O)c3C(=O)c3c(O[C@@H]4O[C@H](CO)[C@@H](O)[C@H](O)[C@H]4O)cccc31)c1cccc(O[C@@H]3O[C@H](CO)[C@@H](O)[C@H](O)[C@H]3O)c1C2=O,KMT5A,cell-free assay,,,,10 µM,23
COc1ccc(C(=O)c2coc3c2C(=O)C(=O)C(Cl)=C3)cc1,"Peptide deformylase, mitochondrial (Homo sapiens, UniProt Q9HBH1)",enzyme activity,inhibitor,,,100 µM,≥ 100
Ic1cccc2cnccc12,"Nicotinamide phosphoribosyltransferase (NAMPT, Homo sapiens, UniProt P43490)",enzyme activity,inhibitor,,,10 µM,-2
CCN1CCN(Cc2ccc(NC(=O)c3ccc(C)c(Oc4ccnc5[nH]ccc45)c3)cc2C(F)(F)F)CC1,"Receptor-interacting serine/threonine-protein kinase 4 (RIPK4, Homo sapiens, UniProt P57078)",target engagement in cells,inhibitor,chemoproteomics,A-375,5 µM,-11.6
Cn1cncc1C1=CN(c2ncnc3[nH]cnc23)CCS1,"Serine/threonine-protein kinase LATS1 (LATS1, Homo sapiens, UniProt O95835)",enzyme activity,inhibitor,radiometric,,50 nM,35
O=c1c(-c2cc(O)c(O)c(O)c2)coc2cc(O)c(O)c(O)c12,KMT5A,cell-free assay,,,,10 µM,9
COC(=O)/C=C\C(=O)Nc1cc2ccc(O)cc2oc1=O,"Histone acetyltransferase p300 (EP300, Homo sapiens, UniProt Q09472)",enzyme activity,inhibitor,radiometric,,50 µM,> 90
O=C1C=CC(=O)c2c(O)cccc21,KMT5A,cell-free assay,,,,10 µM,19
CCN1CCN(Cc2ccc(NC(=O)c3ccc(C)c(/C=C/c4cnc5[nH]ccc5c4OC)c3)cc2C(F)(F)F)CC1,"Serine/threonine-protein kinase greatwall (MASTL, Homo sapiens, UniProt Q96GX5)",target engagement in cells,inhibitor,chemoproteomics,A-375,0.5 µM,0.239
Oc1cccc(Nc2nc(-c3ccc(F)cc3F)cs2)c1,HTR3A,ligand displacement,,radioligand,,10 µM,0.9
COc1cc(NC(C)CCCN)c2ncccc2c1 (centres unmarked),KMT5A,cell-free assay,,,,10 µM,28
